In one data set the test system is Rattus norvegicus. The data set can be described thus: Reversal of heart failure-induced pulmonary edema in Sprague-Dawley rat assessed as inhibition of GSK1016790A-induced increase in lung wet weight to body weight ratio at 0.02 to 0.21 ug/kg, iv bolus loading dose followed by 0.3 to 2.3 ug/kg/min, iv continuous infusion dose for 60 mins prior to agonist administration. The data set is classed as functional, organism-based. The procedure, abridged:
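Rats given vehicle or antagonist by i.v. infusion, then agonist GSK1016790A i.v. at 10 µg/kg/min for 10 min (100 µg/kg total). Edema scored as wet lung weight/body weight ratio against naïve animals; inhibition computed from the agonist response; mean ± SEM.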

In data set [1] the target is Transient receptor potential cation channel subfamily V member 1 (Homo sapiens, UniProt Q8NER1). The data set can be described thus: Antagonist activity at TRPV1 (unknown origin).
Transient receptor potential cation channel subfamily V member 1, sequence (Q8NER1 whole entry, the tested form may be a part): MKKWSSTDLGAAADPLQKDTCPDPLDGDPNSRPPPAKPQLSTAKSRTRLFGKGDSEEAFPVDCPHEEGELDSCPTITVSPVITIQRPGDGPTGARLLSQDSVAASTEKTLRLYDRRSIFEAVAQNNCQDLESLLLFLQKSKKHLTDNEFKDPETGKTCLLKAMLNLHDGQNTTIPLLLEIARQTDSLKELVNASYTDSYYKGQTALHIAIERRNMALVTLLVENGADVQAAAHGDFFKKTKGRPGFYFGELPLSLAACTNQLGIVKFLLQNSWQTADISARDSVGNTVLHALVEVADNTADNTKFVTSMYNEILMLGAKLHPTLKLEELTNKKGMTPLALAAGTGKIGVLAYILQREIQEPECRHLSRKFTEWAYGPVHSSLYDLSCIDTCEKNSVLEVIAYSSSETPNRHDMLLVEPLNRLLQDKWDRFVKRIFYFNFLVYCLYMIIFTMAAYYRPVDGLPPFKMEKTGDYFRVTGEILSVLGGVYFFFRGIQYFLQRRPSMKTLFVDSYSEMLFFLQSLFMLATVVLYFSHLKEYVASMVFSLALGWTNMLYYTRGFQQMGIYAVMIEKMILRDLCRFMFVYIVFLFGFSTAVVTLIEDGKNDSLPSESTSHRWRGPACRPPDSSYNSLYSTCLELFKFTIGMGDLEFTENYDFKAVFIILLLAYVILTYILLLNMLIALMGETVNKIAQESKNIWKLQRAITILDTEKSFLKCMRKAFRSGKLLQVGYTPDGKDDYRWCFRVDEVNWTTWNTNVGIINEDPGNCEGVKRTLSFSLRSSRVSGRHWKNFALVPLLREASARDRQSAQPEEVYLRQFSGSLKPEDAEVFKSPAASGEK
A short description of data set [2]: Plasma concentration in Sprague-Dawley rat heart failure-induced pulmonary edema model at 0.02 ug/kg, iv bolus loading dose followed by 0.3 ug/kg/min, iv continuous infusion dose for 60 mins. Type of data set: ADME, organism-based. The settings on record: 2e-05 mg/kg.
Data set [3] is described as follows: Dose normalized AUC (0 to t) in dog at 30 mg/kg, po. The data set is classed as ADME, organism-based, Canis lupus familiaris. As to conditions: in vivo; call rule not given here.
A short description of data set [4]: Dose normalized AUC (0 to t) in dog at 0.9 mg/kg, po. The data set is classed as ADME, organism-based, Canis lupus familiaris. The settings on record: in vivo.
The next data set addresses Cytochrome P450 3A4 (Homo sapiens, UniProt P08684). In words: Time dependent inhibition of CYP3A4 (unknown origin) up to 100 uM preincubated up to 15 mins followed by 7-benzyloxy-trifluoromethylcoumarin substrate and NADPH addition by fluorescence assay. Type of data set: ADME.
The target in another data set is T1, TRPC3/TRPC6 (Homo sapiens, UniProt Q13507+Q9Y210).
T1 sequence (Q9Y210 whole entry): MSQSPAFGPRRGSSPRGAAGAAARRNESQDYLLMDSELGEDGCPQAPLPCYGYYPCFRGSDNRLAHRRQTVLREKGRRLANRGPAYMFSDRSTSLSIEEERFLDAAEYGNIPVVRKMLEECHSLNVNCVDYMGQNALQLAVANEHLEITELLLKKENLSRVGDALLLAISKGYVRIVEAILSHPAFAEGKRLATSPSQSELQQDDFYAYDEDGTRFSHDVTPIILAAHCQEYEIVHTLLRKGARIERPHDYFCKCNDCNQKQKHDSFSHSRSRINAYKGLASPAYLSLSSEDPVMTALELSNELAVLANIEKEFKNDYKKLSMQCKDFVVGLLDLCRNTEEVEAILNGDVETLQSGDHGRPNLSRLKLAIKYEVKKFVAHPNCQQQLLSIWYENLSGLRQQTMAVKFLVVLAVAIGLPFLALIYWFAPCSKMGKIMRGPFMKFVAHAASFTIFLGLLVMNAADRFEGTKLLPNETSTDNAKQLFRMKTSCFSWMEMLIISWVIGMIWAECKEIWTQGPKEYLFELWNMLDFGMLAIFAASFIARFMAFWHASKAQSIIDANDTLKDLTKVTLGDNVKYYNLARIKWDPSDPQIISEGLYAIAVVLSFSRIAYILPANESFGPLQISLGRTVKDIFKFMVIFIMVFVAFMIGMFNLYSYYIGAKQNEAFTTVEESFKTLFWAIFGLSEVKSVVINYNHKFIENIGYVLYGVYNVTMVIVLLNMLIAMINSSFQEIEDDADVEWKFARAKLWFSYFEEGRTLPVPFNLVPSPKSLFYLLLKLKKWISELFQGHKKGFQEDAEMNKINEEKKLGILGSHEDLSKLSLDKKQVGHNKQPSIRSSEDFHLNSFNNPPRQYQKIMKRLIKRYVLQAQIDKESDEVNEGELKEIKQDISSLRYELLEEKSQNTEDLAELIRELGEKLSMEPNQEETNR
T1 sequence (Q13507 whole entry): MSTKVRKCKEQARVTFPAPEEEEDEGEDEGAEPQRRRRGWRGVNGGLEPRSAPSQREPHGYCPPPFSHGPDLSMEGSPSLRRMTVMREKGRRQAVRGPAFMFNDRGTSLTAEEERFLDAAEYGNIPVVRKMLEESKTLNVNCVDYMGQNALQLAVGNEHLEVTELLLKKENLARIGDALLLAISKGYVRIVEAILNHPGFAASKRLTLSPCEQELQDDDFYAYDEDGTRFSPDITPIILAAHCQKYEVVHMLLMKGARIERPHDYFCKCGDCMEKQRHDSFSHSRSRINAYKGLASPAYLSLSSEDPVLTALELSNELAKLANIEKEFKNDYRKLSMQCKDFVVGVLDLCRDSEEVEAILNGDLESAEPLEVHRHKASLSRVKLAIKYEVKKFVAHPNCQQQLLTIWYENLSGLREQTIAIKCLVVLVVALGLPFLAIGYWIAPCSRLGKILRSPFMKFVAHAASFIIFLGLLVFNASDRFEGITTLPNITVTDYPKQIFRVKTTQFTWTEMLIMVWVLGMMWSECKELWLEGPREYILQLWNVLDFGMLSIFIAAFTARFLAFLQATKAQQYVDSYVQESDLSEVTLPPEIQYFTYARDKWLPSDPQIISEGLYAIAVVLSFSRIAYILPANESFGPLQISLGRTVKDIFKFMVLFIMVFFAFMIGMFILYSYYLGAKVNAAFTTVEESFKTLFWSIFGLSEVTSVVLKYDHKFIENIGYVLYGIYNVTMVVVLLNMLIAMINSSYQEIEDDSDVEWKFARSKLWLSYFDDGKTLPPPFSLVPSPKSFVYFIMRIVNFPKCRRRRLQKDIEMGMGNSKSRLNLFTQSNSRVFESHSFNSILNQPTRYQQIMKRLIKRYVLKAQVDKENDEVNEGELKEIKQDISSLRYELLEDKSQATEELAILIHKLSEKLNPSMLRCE
In words: Antagonist activity at TRPC3/TRPC6 (unknown origin). The data set is classed as protein-complex assay.

A short description of data set [5]: AUC (0 to t) in rat at 98 mg/kg, po. Type of data set: ADME, organism-based. The settings on record: in vivo.
Data set [6] is described as follows: Fraction unbound in Sprague-Dawley rat heart failure-induced pulmonary edema model at 0.02 to 0.21 ug/kg, iv bolus loading dose followed by 0.3 to 2.3 ug/kg/min, iv continuous infusion dose for 60 mins. Type of data set: ADME, organism-based. As to conditions: in vivo.
The nature of data set [7]: Volume of distribution at steady state in Sprague-Dawley rat at 1 mg/kg, iv or 2 mg/kg, po by LC/MS/MS analysis. Type of data set: ADME, organism-based. As to conditions: in vivo, read-out: Vdss.

Structures are written as SMILES.

One may read the IC50 as the concentration that inhibits the measured activity by half. One may read the AUC(0-t) as the area under the concentration-time curve up to a stated or last time point. Usually fraction unbound stands for free concentration divided by total concentration. Read a high fraction unbound as much free substance.

Cytochrome P450 3A4, sequence (P08684 whole entry): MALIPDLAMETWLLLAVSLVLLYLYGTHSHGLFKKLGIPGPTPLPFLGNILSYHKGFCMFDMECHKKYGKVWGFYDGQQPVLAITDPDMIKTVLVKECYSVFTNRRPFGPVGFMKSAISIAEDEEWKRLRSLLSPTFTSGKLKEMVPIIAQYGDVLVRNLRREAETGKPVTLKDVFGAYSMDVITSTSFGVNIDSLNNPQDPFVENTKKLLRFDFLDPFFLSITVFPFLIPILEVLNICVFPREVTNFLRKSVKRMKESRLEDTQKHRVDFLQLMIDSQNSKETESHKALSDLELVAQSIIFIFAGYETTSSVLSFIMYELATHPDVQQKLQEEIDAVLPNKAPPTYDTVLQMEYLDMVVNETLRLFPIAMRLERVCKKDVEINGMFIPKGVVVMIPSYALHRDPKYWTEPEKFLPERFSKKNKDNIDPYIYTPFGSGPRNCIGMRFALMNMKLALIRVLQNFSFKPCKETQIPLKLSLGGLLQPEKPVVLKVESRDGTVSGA

As for `N#Cc1ccc(S(=O)(=O)N2C[C@H](S(=O)(=O)c3ccc(Cl)cc3)[C@](O)(CO)C2)c(Cl)c1`, in the data set with Rattus norvegicus, the fIC50 is 0.3 nM. Moreover, the IC50 with Rattus norvegicus (Rattus norvegicus, Sprague-Dawley) is 0.033 µM; in [1], more than 30 µM; against TRPC3/TRPC6, more than 30 µM. Also, the concentration at 1 h in [2] amounted to 14 nM. For the same compound, the AUCt/dose in data set [3] was determined as 3 kg·h/L; in data set [4], 2.9 kg·h/L. On Cytochrome P450 3A4, the TDI result is given as “Not Active”. In data set [5], this compound had an AUC(0-t) of 40000 ng·h/mL. The fraction unbound at 1 h in data set [6] is 0.042. The Vd in [7] was 4.5 L/kg.

Source of the values: ChEMBL document CHEMBL4382258, “Design and Optimization of Sulfone Pyrrolidine Sulfonamide Antagonists of Transient Receptor Potential Vanilloid-4 with in Vivo Activity in a Pulmonary Edema Model” (J Med Chem, 2018).
